Values after ≈ are worked out from the molar mass of the structure shown. Active and inactive are the calls of the source. The rule behind the calls is not given here.
Experiments:
Staphylococcus aureus [1] = experiment: Bacteriostatic activity against methicillin-resistant Staphylococcus aureus S22 at MIC measured up to 3 to 6 hrs by time kill analysis; format: functional
Staphylococcus aureus [2] = experiment: Antibiofilm activity against methicillin-sensitive Staphylococcus aureus ATCC 6538 assessed as reduction in biofilm mass at 2 ug/ml measured after 24 hrs by crystal violet staining based method relative to control; format: functional; set-up: scale not given: the % may be the effect or the level left
Enterococcus faecalis [3] = experiment: Antibacterial activity against Enterococcus faecalis ATCC 49533 measured after overnight incubation by broth double-dilution method; format: functional
Method in brief: (§1)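 MIC by broth double-dilution in Mueller-Hinton medium. Re-testing at the time-kill inoculum used 1×10^6 CFU/mL.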

Staphylococcus aureus [4] = experiment: Antibacterial activity against methicillin-resistant Staphylococcus aureus G12 measured after overnight incubation by broth double-dilution method; format: functional
Method in brief: (§2)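 MIC by broth double-dilution in liquid Mueller-Hinton medium. Values are reported in µg/mL.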

Staphylococcus aureus [5] = experiment: Antibacterial activity against methicillin-resistant Staphylococcus aureus BRS3 measured after overnight incubation by broth double-dilution method; format: functional; method in brief: as §2
Staphylococcus aureus [6] = experiment: Antibacterial activity against methicillin-resistant Staphylococcus aureus C19 measured after overnight incubation by broth double-dilution method; format: functional; method in brief: as §2
Staphylococcus aureus [7] = experiment: Antibacterial activity against methicillin-resistant Staphylococcus aureus S17 measured after overnight incubation by broth double-dilution method; format: functional; method in brief: as §2
Staphylococcus aureus [8] = experiment: Antibacterial activity against methicillin-resistant Staphylococcus aureus S14 measured after overnight incubation by broth double-dilution method; format: functional; method in brief: as §2
Staphylococcus aureus [9] = experiment: Antibacterial activity against methicillin-sensitive Staphylococcus aureus ATCC 25923 measured after overnight incubation by broth double-dilution method; format: functional; method in brief: as §2
Staphylococcus aureus [10] = experiment: Antibacterial activity against methicillin-sensitive Staphylococcus aureus ATCC 6538 measured after overnight incubation by broth double-dilution method; format: functional; method in brief: as §2
Staphylococcus aureus [11] = experiment: Bactericidal activity against methicillin-resistant Staphylococcus aureus S22 at 4 times MIC measured after 24 hrs by time kill analysis; format: functional
Staphylococcus aureus [12] = experiment: Antibacterial activity against methicillin-resistant Staphylococcus aureus USA600 measured after overnight incubation by broth double-dilution method; format: functional; method in brief: as §2
[13] = Cytotoxicity against mouse RBCs assessed as hemolysis up to […] measured after 1 hr; format: toxicity, Erythrocyte; conditions: mouse red blood cells, read-out: Activity
Staphylococcus aureus [14] = experiment: Antibacterial activity against methicillin-resistant Staphylococcus aureus S22 using 1 10^6CFU/ml measured after overnight incubation by broth double-dilution method; format: functional
Staphylococcus aureus [15] = experiment: Antibacterial activity against methicillin-resistant Staphylococcus aureus ATCC 33591 measured after overnight incubation by broth double-dilution method; format: functional; method in brief: as §2
[16] = system: Staphylococcus epidermidis; experiment: Antibacterial activity against Staphylococcus epidermidis ATCC 12228 measured after overnight incubation by broth double-dilution method; format: functional; method in brief: as §1
Staphylococcus aureus [17] = experiment: Antibacterial activity against methicillin-resistant Staphylococcus aureus USA100 measured after overnight incubation by broth double-dilution method; format: functional; method in brief: as §2
Staphylococcus aureus [18] = experiment: Antibacterial activity against methicillin-resistant Staphylococcus aureus C14 measured after overnight incubation by broth double-dilution method; format: functional; method in brief: as §2
Enterococcus faecalis [19] = experiment: Antibacterial activity against Enterococcus faecalis ATCC 29212 measured after overnight incubation by broth double-dilution method; format: functional; method in brief: as §1
Staphylococcus aureus [20] = experiment: Antibacterial activity against methicillin-sensitive Staphylococcus aureus ATCC 29213 measured after overnight incubation by broth double-dilution method; format: functional; method in brief: as §2
Staphylococcus aureus [21] = experiment: Antibacterial activity against methicillin-resistant Staphylococcus aureus C2 measured after overnight incubation by broth double-dilution method; format: functional; method in brief: as §2
[22] = system: Mycolicibacterium smegmatis; experiment: Antibacterial activity against Mycobacterium smegmatis MC2-155 measured after overnight incubation by broth double-dilution method; format: functional; conditions: str. MC2 155; method in brief: as §2
Salmonella enterica = experiment: Antibacterial activity against Salmonella enterica ATCC 14028 measured after overnight incubation by broth double-dilution method; format: functional; method in brief: as §1
Staphylococcus aureus [23] = experiment: Antibacterial activity against methicillin-resistant Staphylococcus aureus C1 measured after overnight incubation by broth double-dilution method; format: functional; method in brief: as §2
Staphylococcus aureus [24] = experiment: Antibacterial activity against methicillin-resistant Staphylococcus aureus 1 measured after overnight incubation by broth double-dilution method; format: functional; method in brief: as §2
Staphylococcus aureus [25] = experiment: Antibacterial activity against methicillin-resistant Staphylococcus aureus C7 measured after overnight incubation by broth double-dilution method; format: functional; method in brief: as §2
Listeria monocytogenes = experiment: Antibacterial activity against Listeria monocytogenes ATCC 19115 measured after overnight incubation by broth double-dilution method; format: functional; method in brief: as §1
Klebsiella pneumoniae = experiment: Antibacterial activity against Klebsiella pneumoniae ATCC 27736 measured after overnight incubation by broth double-dilution method; format: functional; method in brief: as §2
Staphylococcus aureus [26] = experiment: Antibacterial activity against methicillin-resistant Staphylococcus aureus NRS4 measured after overnight incubation by broth double-dilution method; format: functional; method in brief: as §2
[27] = system: Staphylococcus epidermidis; experiment: Antibiofilm activity against Staphylococcus epidermidis ATCC 35984 assessed as reduction of biofilm at […] ug/ml measured after 24 hrs by crystal violet staining based method relative to control; format: functional, RP62A; set-up: scale not given: the % may be the effect or the level left
Staphylococcus aureus [28] = experiment: Bacteriostatic activity against methicillin-resistant Staphylococcus aureus S22 at 0.5 times MIC measured up to 3 to 6 hrs by time kill analysis; format: functional
Staphylococcus aureus [29] = experiment: Antibacterial activity against methicillin-resistant Staphylococcus aureus USA300 measured after overnight incubation by broth double-dilution method; format: functional; method in brief: as §2
Staphylococcus aureus [30] = experiment: Antibacterial activity against methicillin-resistant Staphylococcus aureus G1 measured after overnight incubation by broth double-dilution method; format: functional; method in brief: as §2
Staphylococcus aureus [31] = experiment: Antibacterial activity against methicillin-resistant Staphylococcus aureus G14 measured after overnight incubation by broth double-dilution method; format: functional; method in brief: as §2
Enterobacter cloacae = experiment: Antibacterial activity against Enterobacter cloacae ATCC 13047 measured after overnight incubation by broth double-dilution method; format: functional; conditions: subsp. cloacae ATCC 13047; method in brief: as §2
Staphylococcus aureus [32] = experiment: Antibacterial activity against methicillin-resistant Staphylococcus aureus USA200 measured after overnight incubation by broth double-dilution method; format: functional; method in brief: as §2
Staphylococcus aureus [33] = experiment: Antibacterial activity against methicillin-resistant Staphylococcus aureus C16 measured after overnight incubation by broth double-dilution method; format: functional; method in brief: as §2
Pseudomonas aeruginosa = experiment: Antibacterial activity against Pseudomonas aeruginosa ATCC 27853 measured after overnight incubation by broth double-dilution method; format: functional; method in brief: as §1
Staphylococcus aureus [34] = experiment: Antibacterial activity against methicillin-resistant Staphylococcus aureus 2 measured after overnight incubation by broth double-dilution method; format: functional; method in brief: as §2
[35] = system: Staphylococcus epidermidis; experiment: Antibacterial activity against Staphylococcus epidermidis ATCC 35984 measured after overnight incubation by broth double-dilution method; format: functional; conditions: RP62A; method in brief: as §1
Enterococcus faecium = experiment: Antibacterial activity against Enterococcus faecium BM4105-RF measured after overnight incubation by broth double-dilution method; format: functional; method in brief: as §2
Acinetobacter baumannii = experiment: Antibacterial activity against Acinetobacter baumannii ATCC 19606 measured after overnight incubation by broth double-dilution method; format: functional; method in brief: as §1
Staphylococcus aureus [36] = experiment: Antibiofilm activity against methicillin-sensitive Staphylococcus aureus ATCC 6538 assessed as reduction of biofilm at […] ug/ml measured after 24 hrs by crystal violet staining based method relative to untreated control; format: functional; set-up: scale not given: the % may be the effect or the level left
[37] = Cytotoxicity against HEK293 cells assessed as cell death up to 10 ug/ml measured after 24 hrs by resazurin dye-based fluorescence analysis relative to untreated control; format: toxicity; conditions: human, hek293, 24 h
Staphylococcus aureus [38] = experiment: Antibacterial activity against methicillin-resistant Staphylococcus aureus S24 measured after overnight incubation by broth double-dilution method; format: functional; method in brief: as §2
Escherichia coli = experiment: Antibacterial activity against Escherichia coli MC1061 measured after overnight incubation by broth double-dilution method; format: functional; method in brief: as §2
Enterococcus = experiment: Antibacterial activity against Vancomycin-resistant Enterococcus measured after overnight incubation by broth double-dilution method; format: functional; method in brief: as §2
Staphylococcus aureus [39] = experiment: Antibacterial activity against methicillin-resistant Staphylococcus aureus NRS77 measured after overnight incubation by broth double-dilution method; format: functional; method in brief: as §2
Staphylococcus aureus [40] = experiment: Antibacterial activity against methicillin-resistant Staphylococcus aureus G6 measured after overnight incubation by broth double-dilution method; format: functional; method in brief: as §2
Staphylococcus aureus [41] = experiment: Antibacterial activity against methicillin-resistant Staphylococcus aureus S22 measured after overnight incubation by broth double-dilution method; format: functional; method in brief: as §2
Staphylococcus aureus [42] = experiment: Antibacterial activity against methicillin-resistant Staphylococcus aureus NRS51 measured after overnight incubation by broth double-dilution method; format: functional; method in brief: as §2

O=c1c2ccccc2[se]n1-c1ccccc1 [EBSELEN]
Activity (Staphylococcus aureus [1]): Active | Activity (Staphylococcus aureus [2]): 60% | MIC (Enterococcus faecalis [3]): ≤ 0.25 µg/mL | MIC (Staphylococcus aureus [4]): 1 µg/mL (≈ 3.65 µM) | MIC (Staphylococcus aureus [5]): 7.8 µg/mL (≈ 28.4 µM) | MIC (Staphylococcus aureus [6]): 1 µg/mL (≈ 3.65 µM) | MIC (Staphylococcus aureus [7]): 1 µg/mL (≈ 3.65 µM) | MIC (Staphylococcus aureus [8]): ≤ 0.25 µg/mL | MIC (Staphylococcus aureus [9]): 3.9 µg/mL (≈ 14.2 µM) | MIC (Staphylococcus aureus [10]): 2 µg/mL (≈ 7.29 µM) | Activity (Staphylococcus aureus [11]): Active | MIC (Staphylococcus aureus [12]): 3.9 µg/mL (≈ 14.2 µM) | hemolysis at 1 h [13]: ≤ 20% | Activity (Staphylococcus aureus [14]): Active | MIC (Staphylococcus aureus [15]): 0.5 µg/mL (≈ 1.82 µM) | MIC [16]: > 125 µg/mL | MIC (Staphylococcus aureus [17]): 2 µg/mL (≈ 7.29 µM) | MIC (Staphylococcus aureus [18]): 2 µg/mL (≈ 7.29 µM) | MIC (Enterococcus faecalis [19]): 0.5 µg/mL (≈ 1.82 µM) | MIC (Staphylococcus aureus [20]): 2 µg/mL (≈ 7.29 µM) | MIC (Staphylococcus aureus [21]): 1 µg/mL (≈ 3.65 µM) | MIC [22]: 7.8 µg/mL (≈ 28.4 µM) | MIC (Salmonella enterica): > 125 µg/mL | MIC (Staphylococcus aureus [23]): 2 µg/mL (≈ 7.29 µM) | MIC (Staphylococcus aureus [24]): ≤ 0.25 µg/mL | MIC (Staphylococcus aureus [25]): 0.5 µg/mL (≈ 1.82 µM) | MIC (Listeria monocytogenes): 1 µg/mL (≈ 3.65 µM) | MIC (Klebsiella pneumoniae): > 125 µg/mL | MIC (Staphylococcus aureus [26]): 7.8 µg/mL (≈ 28.4 µM) | Activity [27]: 20% | Activity (Staphylococcus aureus [28]): Active | MIC (Staphylococcus aureus [29]): 3.9 µg/mL (≈ 14.2 µM) | MIC (Staphylococcus aureus [30]): 2 µg/mL (≈ 7.29 µM) | MIC (Staphylococcus aureus [31]): 1 µg/mL (≈ 3.65 µM) | MIC (Enterobacter cloacae): > 125 µg/mL | MIC (Staphylococcus aureus [32]): 2 µg/mL (≈ 7.29 µM) | MIC (Staphylococcus aureus [33]): 3.9 µg/mL (≈ 14.2 µM) | MIC (Pseudomonas aeruginosa): > 125 µg/mL | MIC (Staphylococcus aureus [34]): 2 µg/mL (≈ 7.29 µM) | MIC [35]: 0.25 µg/mL (≈ 0.912 µM) | MIC (Enterococcus faecium): 0.5 µg/mL (≈ 1.82 µM) | MIC (Acinetobacter baumannii): 15.6 µg/mL (≈ 56.9 µM) | Activity (Staphylococcus aureus [36]): 20% | Activity [37]: Non-Toxic | MIC (Staphylococcus aureus [38]): 0.5 µg/mL (≈ 1.82 µM) | MIC (Escherichia coli): 7.8 µg/mL (≈ 28.4 µM) | MIC (Enterococcus): 1 µg/mL (≈ 3.65 µM) | MIC (Staphylococcus aureus [39]): 3.9 µg/mL (≈ 14.2 µM) | MIC (Staphylococcus aureus [40]): 1 µg/mL (≈ 3.65 µM) | MIC (Staphylococcus aureus [41]): 1 µg/mL (≈ 3.65 µM) | MIC (Staphylococcus aureus [42]): 1 µg/mL (≈ 3.65 µM)

Reference: ChEMBL document CHEMBL3864121, “Development of ebsulfur analogues as potent antibacterials against methicillin-resistant Staphylococcus aureus” (Bioorg Med Chem, 2016)
